Source: ChEMBL document CHEMBL1145867, “Muraymycins, novel peptidoglycan biosynthesis inhibitors: synthesis and SAR of their analogues” (2003)
≈ marks a conversion by molar mass, not a printed value. One block for each compound: values may come before it. Calls of active or inactive are those of the source. The calls are words filed in the database; no cut-off is given here.

Assays:
[1] = The inhibitory activity of compound against MraY or MurG at 12.5 ug/mL; Inhibit
[2] = The inhibitory activity of compound against MraY or MurG at 25 ug/mL; Inhibit
[3] = The inhibitory activity of compound against MraY or MurG at 50 ug/mL; Inhibit
[4] = The inhibitory activity of compound against MraY or MurG at 100 ug/mL; Inhibit
[5] = The inhibitory activity of compound against MraY or MurG at 6.25 ug/mL; Inhibit
[6] = test system: Candida albicans; test: In vitro antimicrobial activity against Candida albicans […] at 10.7 ug/ml soluble peptidoglycan; type: functional
[7] = test system: Enterococcus faecalis; test: In vitro antimicrobial activity against Enterococcus faecalis GC 4555 at 10.7 ug/ml soluble peptidoglycan; type: functional
[8] = test system: Staphylococcus aureus; test: In vitro antimicrobial activity against Staphylococcus aureus GC 4536 at 10.7 ug/ml soluble peptidoglycan; type: functional
[9] = test system: Staphylococcus aureus; test: In vitro antimicrobial activity against Staphylococcus aureus GC 2216 at 10.7 ug/ml soluble peptidoglycan; type: functional
[10] = test system: Bacteria; test: In vitro antimicrobial activity against gram-negative organisms (10)
[11] = test system: Staphylococcus sp.; test: In vitro antimicrobial activity against CNS GC 4547 at 10.7 ug/mL soluble peptidoglycan; type: functional
[12] = test system: Enterococcus faecalis; test: In vitro antimicrobial activity against Enterococcus faecalis GC 2242 at 10.7 ug/ml soluble peptidoglycan; type: functional
[13] = The inhibitory activity of compound against MraY or MurG at 6.25 ug/mL; No Inhibition
[14] = test system: Staphylococcus sp.; test: In vitro antimicrobial activity against Coagulase-negative staphylococcus GC 4538 at 10.7 ug/ml soluble peptidoglycan; type: functional
[15] = test system: Enterococcus faecalis; test: In vitro antimicrobial activity against Enterococcus faecalis GC 842 at 10.7 ug/ml soluble peptidoglycan; type: functional
[16] = test system: Staphylococcus sp.; test: In vitro antimicrobial activity against CNS GC 4538 at 10.7 ug/ml soluble peptidoglycan; type: functional
[17] = test system: Staphylococcus aureus; test: In vitro antimicrobial activity against Staphylococcus aureus GC 1131 at 10.7 ug/ml soluble peptidoglycan; type: functional
[18] = The inhibitory activity of compound against MraY or MurG at 12.5 ug/mL; No Inhibition
[19] = The inhibitory activity of compound against MraY or MurG at 25 ug/mL; No Inhibition
[20] = test system: Staphylococcus sp.; test: In vitro antimicrobial activity against CNS GC 4538 at 32 ug/ml soluble peptidoglycan; type: functional
[21] = test system: Enterococcus faecalis; test: In vitro antimicrobial activity against Enterococcus faecalis GC 4555 at 32 ug/ml soluble peptidoglycan; type: functional
[22] = test system: Staphylococcus aureus; test: In vitro antimicrobial activity against Staphylococcus aureus GC 1131 at 32 ug/ml soluble peptidoglycan; type: functional
[23] = test system: Candida albicans; test: In vitro antimicrobial activity against Candida albicans […] at 32 ug/ml soluble peptidoglycan; type: functional
[24] = test system: Staphylococcus sp.; test: In vitro antimicrobial activity against Coagulase-negative staphylococcus GC 4538 at 32 ug/ml soluble peptidoglycan; type: functional
[25] = test system: Enterococcus faecalis; test: In vitro antimicrobial activity against Enterococcus faecalis GC 842 at 32 ug/ml soluble peptidoglycan; type: functional
[26] = test system: Enterococcus faecalis; test: In vitro antimicrobial activity against Enterococcus faecalis GC 2242 at 32 ug/ml soluble peptidoglycan; type: functional
[27] = test system: Staphylococcus aureus; test: In vitro antimicrobial activity against Staphylococcus aureus GC 4536 at 32 ug/ml soluble peptidoglycan; type: functional
[28] = test system: Staphylococcus aureus; test: In vitro antimicrobial activity against Staphylococcus aureus GC 2216 at 32 ug/ml soluble peptidoglycan; type: functional
[29] = test system: Staphylococcus sp.; test: In vitro antimicrobial activity against CNS GC 4547 at 32 ug/ml soluble peptidoglycan; type: functional
[30] = test system: Staphylococcus aureus; test: In vitro antimicrobial activity against Staphylococcu aureus GC 2216; type: functional
Method in brief: (§1)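 Broth microdilution per NCCLS guidance. Serial dilutions of each agent in microtiter plates are inoculated with each organism to 10⁵ CFU/mL and incubated 18–22 h at 35 C in ambient air. MIC is the lowest concentration giving complete growth inhibition, judged by the unaided eye.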

[31] = test system: Enterococcus faecalis; test: In vitro antimicrobial activity against Enterococcus faecalis GC 4555; type: functional; method in brief: as §1
[32] = test system: Staphylococcus aureus; test: In vitro antimicrobial activity against Staphylococcu aureus GC 4536; type: functional; method in brief: as §1
[33] = test system: Bacteria; test: In vitro antimicrobial activity against gram-negative organisms (10); type: functional; method in brief: as §1
[34] = test system: Escherichia coli; test: In vitro antimicrobial activity against Escherichia coli GC 4559; type: functional; method in brief: as §1
[35] = test system: Staphylococcus sp.; test: In vitro antimicrobial activity against CNS GC 4538; type: functional; method in brief: as §1
[36] = test system: Escherichia coli; test: In vitro antimicrobial activity against Escherichia coli GC 2214; type: functional; method in brief: as §1
[37] = test system: Morganella morganii; test: In vitro antimicrobial activity against Morganella morganii GC 4531; type: functional; method in brief: as §1
[38] = test system: Pseudomonas aeruginosa; test: In vitro antimicrobial activity against Pseudomonas aeruginosa GC 2214; type: functional; method in brief: as §1
[39] = test system: Klebsiella pneumoniae; test: In vitro antimicrobial activity against Klebsiella pneumoniae GC 4534; type: functional; method in brief: as §1
[40] = test system: Staphylococcus sp.; test: In vitro antimicrobial activity against CNS GC 4547; type: functional; method in brief: as §1
[41] = The inhibitory activity of compound against MraY or MurG at 100 ug/mL;Inhibit
[42] = test system: Staphylococcus sp.; test: In vitro antimicrobial activity against Staphylococci; type: functional, staphyl ococcus species; method in brief: as §1
[43] = test system: Enterobacter cloacae; test: In vitro antimicrobial activity against Enterobacter cloacae GC 3783; type: functional; method in brief: as §1
[44] = test system: Escherichia coli; test: In vitro antimicrobial activity against Escherichia coli GC 3226; type: functional; method in brief: as §1
[45] = test system: Enterococcus sp.; test: In vitro antimicrobial activity against Enterococci; type: functional; method in brief: as §1
[46] = test system: Enterococcus faecalis; test: In vitro antimicrobial activity against Enterococcus faecalis GC 842; type: functional; method in brief: as §1
[47] = test system: Pseudomonas aeruginosa; test: In vitro antimicrobial activity against Pseudomonas aeruginosa GC 4532; type: functional; method in brief: as §1
[48] = test system: Escherichia coli; test: In vitro antimicrobial activity against Escherichia coli GC 4560; type: functional; method in brief: as §1
[49] = test system: Candida albicans; test: In vitro antimicrobial activity against Candida albicans GC 3066; type: functional; method in brief: as §1
[50] = test system: Staphylococcus aureus; test: In vitro antimicrobial activity against Staphylococcu aureus GC 1131; type: functional
Method in brief: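 Broth dilution per NCCLS recommendations. Serial dilutions in microtiter plates inoculated to 10⁵ CFU/mL, then incubated 18–22 h at 35 C in ambient air. MIC taken as the lowest concentration giving complete growth inhibition by unaided eye.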

[51] = test system: Serratia marcescens; test: In vitro antimicrobial activity against Serratia marcescens GC 4077; type: functional; method in brief: as §1
[52] = test system: Enterococcus faecalis; test: In vitro antimicrobial activity against Enterococcus faecalis GC 2242; type: functional; method in brief: as §1

Inhibitory activity [1]: Inhibit
Inhibitory activity [2]: Inhibit
Inhibitory activity [3]: Inhibit
Inhibitory activity [4]: Inhibit
Inhibitory activity [5]: Inhibit
SMILES: COC1C(O)[C@@H](OC(C(NCCCNC(=O)[C@H](NC(=O)[C@@H](NC(=O)N[C@H](C(=O)O)C(C)C)C2CCN=C(N)N2)C(O)C(C)C)C(=O)O)[C@H]2O[C@@H](n3ccc(=O)[nH]c3=O)[C@H](O)[C@@H]2O)O[C@H]1CN (stereo not given in full)

MIC [6]: 128 µg/mL (≈ 141 µM)
MIC [7]: 128 µg/mL (≈ 141 µM)
MIC [8]: 128 µg/mL (≈ 141 µM)
MIC [9]: 128 µg/mL (≈ 141 µM)
MIC [10]: > 128 µg/mL
Inhibitory activity [3]: Inhibit
MIC [11]: 8 µg/mL (≈ 8.81 µM)
MIC [12]: 128 µg/mL (≈ 141 µM)
Inhibitory activity [13]: inactive
MIC [14]: 128 µg/mL (≈ 141 µM)
MIC [15]: > 128 µg/mL
Inhibitory activity [4]: Inhibit
MIC [16]: 128 µg/mL (≈ 141 µM)
MIC [17]: 128 µg/mL (≈ 141 µM)
Inhibitory activity [18]: inactive
Inhibitory activity [19]: inactive
SMILES: COc1ccc(Cn2c(=O)ccn([C@@H]3OC([C@@H](O)[C@H](NCCCNC(=O)[C@H](N)C(O)C(C)C)C(=O)OC(C)(C)C)[C@@H](O[Si](C)(C)C(C)(C)C)[C@H]3O[Si](C)(C)C(C)(C)C)c2=O)cc1 (stereo not given in full)

MIC [20]: > 128 µg/mL
MIC [21]: > 128 µg/mL
MIC [22]: > 128 µg/mL
MIC [23]: 128 µg/mL (≈ 126 µM)
MIC [24]: > 128 µg/mL
MIC [10]: > 128 µg/mL
MIC [25]: 128 µg/mL (≈ 126 µM)
MIC [26]: > 128 µg/mL
MIC [27]: > 128 µg/mL
MIC [28]: > 128 µg/mL
MIC [29]: > 128 µg/mL
SMILES: COc1ccc(Cn2c(=O)ccn([C@@H]3OC([C@H](O)[C@H](NCCCNC(=O)[C@H](NC(=O)OCc4ccccc4)C(C)O)C(=O)OC(C)(C)C)[C@@H](O[Si](C)(C)C(C)(C)C)[C@H]3O[Si](C)(C)C(C)(C)C)c2=O)cc1 (stereo not given in full)

SMILES: COc1ccc(Cn2c(=O)ccn([C@@H]3OC([C@H](O)[C@H](NCCCNC(=O)[C@H](N)C(O)C(C)C)C(=O)OC(C)(C)C)[C@@H](O[Si](C)(C)C(C)(C)C)[C@H]3O[Si](C)(C)C(C)(C)C)c2=O)cc1 (stereo not given in full)
MIC [30]: 4 µg/mL (≈ 4.4 µM)
MIC [31]: 4 µg/mL (≈ 4.4 µM)
MIC [32]: 16 µg/mL (≈ 17.6 µM)
MIC [33]: > 128 µg/mL
MIC [34]: > 128 µg/mL
MIC [35]: 4 µg/mL (≈ 4.4 µM)
MIC ([35]; Staphylococcus sp., read-out: MIC): 4 µg/mL (≈ 4.4 µM)
MIC [36]: > 128 µg/mL
MIC [37]: > 128 µg/mL
MIC [38]: > 128 µg/mL
Inhibitory activity [3]: Inhibit
MIC [39]: > 128 µg/mL
MIC [40]: 16 µg/mL (≈ 17.6 µM)
Inhibitory activity [13]: inactive
Inhibitory activity [41]: Inhibit
MIC [42]: 4 µg/mL (≈ 4.4 µM)
MIC [43]: > 128 µg/mL
MIC [44]: > 128 µg/mL
MIC [45]: 128 µg/mL (≈ 141 µM)
MIC [46]: 8 µg/mL (≈ 8.81 µM)
MIC [47]: > 128 µg/mL
MIC [48]: > 128 µg/mL
MIC [49]: > 128 µg/mL
Inhibitory activity [18]: inactive
Inhibitory activity [19]: inactive
MIC [50]: 4 µg/mL (≈ 4.4 µM)
MIC [51]: > 128 µg/mL
MIC [52]: 4 µg/mL (≈ 4.4 µM)
